Source: ChEMBL document CHEMBL4706650, “Discovery of a Novel and Brain-Penetrant O-GlcNAcase Inhibitor via Virtual Screening, Structure-Based Analysis, and Rational Lead Optimization” (J Med Chem, 2021)
Calls of active or inactive are those of the source. The calls are words filed in the database; no cut-off is given here.

Key:
Protein O-GlcNAcase [1] = biological target: T1, Protein O-GlcNAcase (Homo sapiens, UniProt O60502); assay: Inhibition of full-length human OGA expressed in Expi293 (HEK293) cells using 4-methylumbelliferyl-N-acetyl-beta-D-glucosaminide dihydrate as fluorogenic substrate preincubated with enzyme followed by substrate addition and measured every 5 mins for 60 mins by fluorescence based analysis
T1 sequence (O60502 whole entry): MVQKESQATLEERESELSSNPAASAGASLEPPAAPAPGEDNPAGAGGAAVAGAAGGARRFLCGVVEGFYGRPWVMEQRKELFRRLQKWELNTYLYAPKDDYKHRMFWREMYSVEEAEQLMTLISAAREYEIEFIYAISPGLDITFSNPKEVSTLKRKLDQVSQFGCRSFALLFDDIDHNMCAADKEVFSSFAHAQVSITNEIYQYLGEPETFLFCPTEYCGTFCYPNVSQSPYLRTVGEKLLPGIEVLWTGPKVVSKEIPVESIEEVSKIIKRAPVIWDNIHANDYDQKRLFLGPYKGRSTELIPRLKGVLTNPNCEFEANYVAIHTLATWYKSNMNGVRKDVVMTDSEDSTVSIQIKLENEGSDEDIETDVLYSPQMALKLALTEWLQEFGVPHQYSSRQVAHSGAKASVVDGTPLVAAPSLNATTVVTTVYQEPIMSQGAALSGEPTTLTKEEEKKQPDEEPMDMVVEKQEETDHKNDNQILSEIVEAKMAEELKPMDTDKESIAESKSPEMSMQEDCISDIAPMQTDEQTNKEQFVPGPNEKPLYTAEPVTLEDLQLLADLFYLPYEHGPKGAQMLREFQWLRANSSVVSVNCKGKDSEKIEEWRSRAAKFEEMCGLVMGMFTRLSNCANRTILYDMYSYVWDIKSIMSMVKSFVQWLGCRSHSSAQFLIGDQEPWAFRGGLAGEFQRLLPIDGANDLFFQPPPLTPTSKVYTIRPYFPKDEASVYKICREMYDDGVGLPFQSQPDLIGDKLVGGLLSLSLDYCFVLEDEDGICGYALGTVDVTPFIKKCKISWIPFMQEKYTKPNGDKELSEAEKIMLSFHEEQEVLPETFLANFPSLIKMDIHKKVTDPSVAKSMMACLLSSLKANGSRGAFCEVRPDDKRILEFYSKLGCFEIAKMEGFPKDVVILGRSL
Procedure, shortened: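 Human OGA, FLAG-tagged full length from transfected Expi293 cells, purified by anti-FLAG agarose and gel filtration, 1 nM. Buffer 50 mM NaH2PO4, 100 mM NaCl, 0.01% BSA, 0.01% Tween 20, 1 mM DTT, pH 7.4; 2 mM substrate added to start after compound, RT. Ex 355/em 460 nm; 0% control enzyme+DMSO, 100% no enzyme; IC50 by variable-slope sigmoidal fit.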

Protein O-GlcNAcase [2] = biological target: T1, Protein O-GlcNAcase; assay: Inhibition of OGA in human SH-SY5Y cells assessed as increase in O-GIcNAcylated protein levels incubated for 48 hrs by in-cell Western assay; format: cell-based
Procedure, shortened: (§1)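 SH-SY5Y cells seeded ~1.8 × 10⁴/well on poly-D-lysine, compound for 48 h at 37 °C. Methanol fixation, 0.1% Triton X-100 permeabilization, blocking, then Alexa Fluor 700-labelled anti-O-GlcNAc RL2 (1:500, 60 min RT). Infrared imaging of integrated fluorescence, normalized to DMSO (100%) and medium (0%); EC50 as curve inflection point, Emax as maximal % increase.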

[3] = biological target: T2, Protein O-GlcNAcase (Homo sapiens) (UniProt O60502); assay: Inhibition of OGA in human SH-SY5Y cells assessed as increase in O-GIcNAcylated protein levels incubated for 48 hrs by in-cell Western assay relative to control; format: cell-based; procedure, shortened: as §1
T2 sequence (whole entry): T1 sequence (O60502 whole entry)

[4] = Inhibition of human placental beta-hexosaminidase using 4-methylumbelliferyl-N-acetyl-beta-D-glucosaminide dihydrate as fluorogenic substrate preincubated with enzyme followed by substrate addition and measured every 5 mins for 60 mins by fluorescence based analysis; format: tissue-based, Placenta
Procedure, shortened: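 Placental β-hexosaminidase at 10 μunits/mL in 50 mM NaH2PO4, 100 mM NaCl, 0.01% BSA, 0.01% Tween 20, 1 mM DTT, pH 7.4. Compound added before 2 mM substrate, room temperature. Fluorescence ex 355/em 460 nm; inhibition versus enzyme+DMSO (0%) and no-enzyme (100%) wells; IC50 from variable-slope sigmoidal regression.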

[5] = Drug level in C57BL/6J mouse plasma at 30 mg/kg, po after 0.5 hrs by LC/MS-MS analysis; format: ADME, organism-based
Procedure, shortened: (§2)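 Suspension in 0.5% (w/v) methylcellulose dosed orally at 30 mg/kg to C57Bl/6J mice (n = 3). Blood and brain taken at 0.5 and 1 h; plasma by centrifugation, brain homogenized in saline. Acetonitrile deproteinization with internal standard, supernatant diluted in 0.2% formic acid/10 mM ammonium formate (pH 3), LC/MS/MS quantitation.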

[6] = Drug level in C57BL/6J mouse plasma at 30 mg/kg, po after 1 hrs by LC/MS-MS analysis; format: ADME, organism-based; procedure, shortened: as §2
[7] = Drug level in C57BL/6J mouse brain at 30 mg/kg, po after 0.5 hrs by LC/MS-MS analysis; format: ADME, organism-based; conditions: read-out: Drug uptake; procedure, shortened: as §2
[8] = Drug level in C57BL/6J mouse brain at 30 mg/kg, po after 1 hrs by LC/MS-MS analysis; format: ADME, organism-based; conditions: read-out: Drug uptake; procedure, shortened: as §2
[9] = Unbound brain-to-plasma concentration ratio in C57BL/6J mouse at 30 mg/kg, po after 0.5 hrs by equilibrium dialysis; format: ADME, organism-based; conditions: read-out: K(p,uu,brain)
Procedure, shortened: (§3)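 Oral dose of 30 mg/kg in 0.5% methylcellulose to C57Bl/6J mice (n = 3); plasma and brain levels at 0.5 and 1 h by LC/MS/MS. Unbound fractions in plasma and brain by equilibrium dialysis; Kp,uu = (fu,brain × Cbrain)/(fu,plasma × Cplasma).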

[10] = Unbound brain-to-plasma concentration ratio in C57BL/6J mouse at 30 mg/kg, po after 1 hrs by equilibrium dialysis; format: ADME, organism-based; conditions: read-out: K(p,uu,brain); procedure, shortened: as §3
[11] = Unbound drug level in C57BL/6J mouse plasma at 30 mg/kg, po by equilibrium dialysis method; format: ADME, organism-based
Procedure, shortened: (§4)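 Unbound fraction in mouse plasma and brain determined by equilibrium dialysis, with the fractions used to correct total plasma and brain levels after a 30 mg/kg oral dose in 0.5% methylcellulose.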

[12] = Unbound drug level in C57BL/6J mouse brain at 30 mg/kg, po by equilibrium dialysis method; format: ADME, organism-based; procedure, shortened: as §4
[13] = biological target: T2, Protein O-GlcNAcase (Homo sapiens); assay: Inhibition of full-length human OGA expressed in Expi293 (HEK293) cells using 4-methylumbelliferyl-N-acetyl-beta-D-glucosaminide dihydrate as fluorogenic substrate at 10 uM preincubated with enzyme followed by substrate addition and measured every 5 mins for 60 mins by fluorescence based analysis
Homo sapiens = organism: Homo sapiens; assay: Inhibition of human placental beta-hexosaminidase using 4-methylumbelliferyl-N-acetyl-beta-D-glucosaminide dihydrate as fluorogenic substrate at 10 uM preincubated with enzyme followed by substrate addition and measured every 5 mins for 60 mins by fluorescence based analysis; format: tissue-based; conditions: Placenta
[14] = biological target: T2, Protein O-GlcNAcase (Homo sapiens); assay: Competitive inhibition of full-length human OGA expressed in Expi293 (HEK293) cells assessed as increase in Km of substrate using varying concentrations of 4-methylumbelliferyl-N-acetyl-beta-D-glucosaminide dihydrate as fluorogenic substrate at 0.48 to 60 nM measured for 60 mins by fluorescence based analysis; conditions: dose 0.48-60 nM
Procedure, shortened: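 Full-length human OGA (FLAG-purified, gel filtration) at 1 nM final, in 50 mM NaH2PO4, 100 mM NaCl, 0.01% BSA, 0.01% Tween 20, 1 mM DTT, pH 7.4. Substrate serially diluted 2-fold from 2 mM at several inhibitor levels. Fluorescence read over 60 min (ex 355/em 460 nm); Vmax and Km from Michaelis–Menten nonlinear fit.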

SMILES: CC1CCN(c2ccnc(NCc3cn(C)cn3)n2)CC1 [TP-040]
- IC50 (Protein O-GlcNAcase [1]): 46 nM
- EC50 (Protein O-GlcNAcase [2]): 450 nM
- Emax [3]: 143%
- IC50 [4]: > 10000 nM
- concentration at 0.5 h [5]: 2800 ng/mL
- concentration at 1 h [6]: 1900 ng/mL
- concentration at 0.5 h [7]: 2700 ng/g
- concentration at 1 h [8]: 2600 ng/g
- Kp uu at 0.5 h [9]: 0.25
- Kp uu at 1 h [10]: 0.36
- fraction unbound [11]: 0.53
- fraction unbound [12]: 0.14

SMILES: CC1CCN(c2ccnc(NCCc3ccccn3)n2)CC1
- IC50 (Protein O-GlcNAcase [1]): 360 nM

SMILES: CN1CCN(c2ccnc(NCCc3ccccc3)n2)CC1 [TP-040n]
- IC50 (Protein O-GlcNAcase [1]): > 10000 nM

SMILES: COC1CCN(c2ccnc(NCCc3ccccc3)n2)CC1
- IC50 (Protein O-GlcNAcase [1]): 970 nM

SMILES: CC1CCN(c2ccnc(NCCc3cccnc3)n2)CC1
- IC50 (Protein O-GlcNAcase [1]): 31 nM

SMILES: CC1CCN(c2ccnc(NC(C)CN3CCN(C)CC3)n2)CC1 (centres undefined)
- inhibition [13]: > 50%
- IC50 (Protein O-GlcNAcase [1]): 41 nM
- inhibition (Homo sapiens): inactive

SMILES: CC1CCN(c2ccnc(NCc3cccnc3)n2)CC1
- IC50 (Protein O-GlcNAcase [1]): 18 nM

SMILES: c1ccc(CCNc2nccc(N3CCOCC3)n2)cc1
- IC50 (Protein O-GlcNAcase [1]): 4700 nM

SMILES: CC1CCN(c2ccnc(NCCc3ccccc3)n2)CC1
- IC50 (Protein O-GlcNAcase [1]): 24 nM
- inhibition [14]: Active

SMILES: OC1CCN(c2ccnc(NCCc3ccccc3)n2)CC1
- IC50 (Protein O-GlcNAcase [1]): > 10000 nM
